As usually defined, the inhibition is the relative decrease from the control value, in per cent. Broadly, the inhibition in vivo is the percentage by which the read-out fell short of the control.

Assay [1] deals with Rattus norvegicus. Kind of assay: Antiinflammatory activity in Wistar rat assessed as inhibition of carrageenan-induced paw volume at 100 mg/kg, po measured after 6 hrs of carrageenan challenge (reference value: 1.69 +/- 0.08 ml). Format: functional. On the technique in general: Carrageenan injected into the paw causes an acute inflammation.
The test system of assay [2] is Rattus norvegicus. Description: Antiinflammatory activity in Wistar rat assessed as inhibition of carrageenan-induced paw volume at 100 mg/kg, po measured after 1 hr of carrageenan challenge (reference value: 0.94 +/- 0.05 ml). Format: functional.
For assay [3], the target named is T1, Prostaglandin G/H synthase 1 (Ovis aries) (UniProt P05979).
T1 sequence (whole entry): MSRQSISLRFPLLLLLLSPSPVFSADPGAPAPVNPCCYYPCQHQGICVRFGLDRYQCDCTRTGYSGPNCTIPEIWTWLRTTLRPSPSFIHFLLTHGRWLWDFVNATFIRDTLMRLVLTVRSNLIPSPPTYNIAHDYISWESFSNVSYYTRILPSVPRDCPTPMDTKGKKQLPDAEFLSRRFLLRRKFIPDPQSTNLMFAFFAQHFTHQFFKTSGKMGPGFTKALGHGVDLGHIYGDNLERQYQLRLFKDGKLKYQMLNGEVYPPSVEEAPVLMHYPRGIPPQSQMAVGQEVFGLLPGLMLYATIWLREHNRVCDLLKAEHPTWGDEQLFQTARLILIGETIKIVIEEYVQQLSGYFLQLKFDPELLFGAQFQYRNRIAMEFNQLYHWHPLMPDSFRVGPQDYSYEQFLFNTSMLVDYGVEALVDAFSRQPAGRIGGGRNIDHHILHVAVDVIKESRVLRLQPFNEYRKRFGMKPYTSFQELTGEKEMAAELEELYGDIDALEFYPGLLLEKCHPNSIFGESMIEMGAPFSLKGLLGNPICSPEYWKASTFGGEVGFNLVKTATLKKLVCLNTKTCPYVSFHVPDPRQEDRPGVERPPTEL
Kind of assay: Inhibition of ovine COX1 assessed as appearance of oxidized N,N,N,N'- tetramethyl-p-phenylenediamine at 100 uM. The essentials: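 Colorimetric ovine COX screening kit. The reaction held assay buffer, heme, COX-1 enzyme and test sample at 100 µM. The COX peroxidase activity was followed by the appearance of oxidized TMPD at 590 nm. Inhibition was calculated as (1 − T/C)×100, where C is the absorbance of the uninhibited well.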

Assay [4] has as its system Rattus norvegicus. Description: Antiinflammatory activity in Wistar rat assessed as inhibition of carrageenan-induced paw volume at 100 mg/kg, po measured after 3 hrs of carrageenan challenge (reference value: 1.17 +/- 0.1 ml). Format: functional.
A further assay relates to Mus musculus. Kind of assay: Antiinflammatory activity in mouse assessed as inhibition of acetic acid-induced vascular permeability by measuring Evan's blue dye leakage at 100 mg/kg, po administered 1 hr before acetic acid challenge measured after 30 mins. Format: functional. The essentials:
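Mice, n=6 per group, were dosed orally at 100 mg/kg; the vehicle was 2% gum acacia at 10 mL/kg. After 1 h they received 0.25 mL of 0.6% v/v acetic acid i.p., then immediately 10% w/v Evans blue at 10 mL/kg i.v. by tail vein. After 30 min they were killed with ether. The viscera were irrigated with 5 mL saline; the perfusate was filtered, made up to 10 mL, and dye read at 620 nm.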

In the case of `COc1cc(OC)c2c(=O)cc(-c3ccc(Cl)cc3Cl)oc2c1-c1ccnn1C`, the values for the Activity in the assay with Rattus norvegicus [1], in the assay on Rattus norvegicus [2] and in the assay with Rattus norvegicus [4] were 1.32 mL, 0.89 mL and 1.11 mL, respectively. Besides, the inhibition in assay [3] was found to be 46.1%.

Take `COc1cc(OC)c2c(=O)cc(-c3c(F)cccc3F)oc2c1-c1ccnn1C`: the Activity in the assay with Rattus norvegicus [1] worked out at 1.44 mL; in the assay with Rattus norvegicus [2] it was 0.88 mL; with Rattus norvegicus [4], 1.24 mL. Also, the inhibition in assay [3] came to 52.2%.

For `COc1cc(OC)c2c(=O)cc(-c3ccc(Br)cc3)oc2c1-c1ccnn1C`, the inhibition in vivo at 100 mg/kg in the assay on Mus musculus was found to be 35.1%. Besides, the Activity is 1.11 mL with Rattus norvegicus [1], 0.81 mL in the assay on Rattus norvegicus [2] and 0.99 mL in the assay on Rattus norvegicus [4]. Also, the inhibition in assay [3] came to 54.1%.

Consider `COc1cc(OC)c2c(=O)cc(-c3cccs3)oc2c1-c1ccnn1C`, for which the Activity in the assay with Rattus norvegicus [1] was found to be 1.55 mL; with Rattus norvegicus [2], 0.91 mL; in the assay with Rattus norvegicus [4] it was 1.18 mL. The inhibition in assay [3] turned out to be 60%.

Turning to `COc1cc(OC)c2c(=O)cc(-c3ccco3)oc2c1-c1ccnn1C`, the inhibition in vivo at 100 mg/kg in the assay on Mus musculus came out at 60.5%. Besides, the Activity in the assay with Rattus norvegicus [1] was determined as 0.88 mL; in the assay on Rattus norvegicus [2] it was 0.87 mL; in the assay on Rattus norvegicus [4], 0.94 mL. Also, the inhibition in assay [3] was determined as 20.4%.

As to `COc1cc(OC)c2c(=O)cc(-c3ccc(F)cc3)oc2c1-c1ccnn1C`, in the assay on Mus musculus, the inhibition in vivo at 100 mg/kg is 51.9%. For the same compound, the Activity worked out at 1.17 mL with Rattus norvegicus [1], 0.76 mL in the assay with Rattus norvegicus [2] and 1.05 mL in the assay with Rattus norvegicus [4]. Also, the inhibition in assay [3] came to 54.1%.

In the case of `COc1ccc2c(c1)c(CC(=O)O)c(C)n2C(=O)c1ccc(Cl)cc1` [INDOMETHACIN], in the assay with Mus musculus, the inhibition in vivo at 100 mg/kg turned out to be 70.4%. The Activity is 0.78 mL in the assay with Rattus norvegicus [1], 0.86 mL in the assay with Rattus norvegicus [2] and 0.95 mL in the assay with Rattus norvegicus [4].

For `COc1cc(OC)c2c(=O)cc(-c3ccc4c(c3)OCO4)oc2c1-c1ccnn1C`, the inhibition in vivo at 100 mg/kg in the assay with Mus musculus was determined as 25.3%. Moreover, the Activity in the assay with Rattus norvegicus [1] turned out to be 1.07 mL; in the assay with Rattus norvegicus [2], 0.86 mL; in the assay with Rattus norvegicus [4], 0.92 mL. Besides, in assay [3], the inhibition came to 51.6%.

On to `COc1ccc(-c2cc(=O)c3c(OC)cc(OC)c(-c4ccnn4C)c3o2)cc1OC`, for which the inhibition in vivo at 100 mg/kg in the assay with Mus musculus worked out at 68.2%. The values for the Activity in the assay on Rattus norvegicus [1], in the assay on Rattus norvegicus [2] and in the assay with Rattus norvegicus [4] were 0.99 mL, 0.79 mL and 0.96 mL, respectively. Moreover, the inhibition in assay [3] worked out at 48.4%.

Turning to `COc1cc(OC)c2c(=O)cc(-c3cccc([N+](=O)[O-])c3)oc2c1-c1ccnn1C`, the inhibition in vivo at 100 mg/kg in the assay on Mus musculus amounted to 33.3%. In addition, the Activity in the assay with Rattus norvegicus [1] worked out at 1.02 mL; with Rattus norvegicus [2], 1.04 mL; with Rattus norvegicus [4], 1 mL. Besides, the inhibition in assay [3] came to 47.4%.

`COc1cc(OC)c2c(=O)cc(-c3ccccc3)oc2c1-c1ccnn1C`: the Activity in the assay on Rattus norvegicus [1] came out at 1.22 mL; with Rattus norvegicus [2] it was 0.77 mL; with Rattus norvegicus [4], 0.91 mL. In addition, in assay [3], the inhibition was 54.1%.

Regarding `COc1cc(OC)c2c(=O)cc(-c3c(Cl)cccc3Cl)oc2c1-c1ccnn1C`, in the assay on Mus musculus, the inhibition in vivo at 100 mg/kg was determined as 57.8%. Further, the figures for the Activity in the assay with Rattus norvegicus [1], in the assay with Rattus norvegicus [2] and with Rattus norvegicus [4] were 1.01 mL, 0.79 mL and 1.46 mL, respectively. For the same compound, in assay [3], the inhibition worked out at 48.9%.

For the compound `COc1cc(OC)c2c(=O)cc(-c3ccc(F)cc3F)oc2c1-c1ccnn1C`, the Activity turned out to be 1.44 mL in the assay with Rattus norvegicus [1], 0.78 mL in the assay on Rattus norvegicus [2] and 1.01 mL in the assay on Rattus norvegicus [4]. Besides, the inhibition in assay [3] came out at 51.6%.

On to `COc1cc(OC)c2c(=O)cc(-c3ccc(F)c(F)c3)oc2c1-c1ccnn1C`, for which the Activity stood at 1.2 mL with Rattus norvegicus [1], 0.79 mL in the assay on Rattus norvegicus [2] and 0.99 mL with Rattus norvegicus [4]. For the same compound, in assay [3], the inhibition amounted to 52.8%.

With `COc1cc(OC)c(-c2cc(=O)c3c(OC)cc(OC)c(-c4ccnn4C)c3o2)c(OC)c1`, the inhibition in vivo at 100 mg/kg in the assay on Mus musculus worked out at 72.3%. The Activity was 0.97 mL with Rattus norvegicus [1], 0.83 mL in the assay with Rattus norvegicus [2] and 0.95 mL in the assay with Rattus norvegicus [4]. For the same compound, the inhibition in assay [3] is 45.7%.
